Compound activity from PubChem.
STAT1 inh – STAT1 signaling inhibitors, primary screen, cell-based, HTS, luciferase reporter. NIH 3T3 STAT1-luciferase reporter, IFN-gamma, luminescence. AID 920, 2007. 0.35% of 200,000 active. inhibition, % at 5.5 µM;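 active = inhibition above a set limit, the mean inhibition across all tested compounds plus 3 SD, cut at about 34% in these data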
STAT1 act – STAT1 signaling activators, primary screen, cell-based, HTS, luciferase reporter; NIH 3T3 STAT1-luciferase reporter, IFN-gamma, luminescence; 100% = IFN-gamma alone, no compound; activation (% of control), % at 5.5 µM; 2.6% of 200,000 active; AID 932, 2007;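 active = activation above the screen-wide mean activation plus 3 SD, cut at about 130% in these data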
APP 5'UTR act – activators of APP 5'UTR luciferase reporter, primary screen, SH-SY5Y cells; SH-SY5Y APP 5'UTR luciferase reporter, luminescence; zero percent = DMSO vehicle wells; activation, % at 2 µM; 1% of 190,000 active;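 active = activation above a set limit, based on mean plus 3 SD of controls, cut at about 140% in these data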
NF-kB neuron act – activators of NF-kB expression in neurons, primary screen, cell-based, HTS; 1.6% of 190,000 active; human neuronal cells, NF-kB reporter expression; active compounds read high; fold change at 12.5 µM; in the data active = fold change above about 3.3
STAT3 blocker – IL-6 driven STAT3 reporter inhibitors, primary screen, U3A cells, luciferase, luminescence, MLSCN library; IL-6 STAT3-luciferase reporter; host cell line lacks STAT1; 0.89% of 190,000 active; inhibition, % at 5.5 µM; AID 862, 2007;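 active = inhibition above the mean inhibition across all screened compounds plus 3 SD, cut at about 44% in these data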
STAT3 activator – IL-6 driven STAT3 reporter potentiators, primary screen, U3A cells, luciferase, luminescence, MLSCN library | 0.91% of 190,000 active | activation (% of control), % at 5.6 µM | IL-6 STAT3-luciferase reporter; 100% = signal with IL-6 EC80 alone;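 active = activation above the screen-wide mean of compound activation plus 3 SD, cut at about 130% in these data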
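Material: human U3A cells carrying STAT3-luciferase construct. Measured by: reporter luminescence signal. Timing: compound 1 h, then IL-6 6 h at 37 °C.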
STAT1 activ conf – STAT1 signaling activators, confirmation, cell-based, HTS, luciferase reporter; 97% of 1,200 active; shares compounds with STAT1 act; NIH 3T3 STAT1-luciferase reporter, IFN-gamma potentiation, luminescence; 100% = IFN-gamma EC80 alone, no compound; activation (% of control), % at 5.7 µM;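 active = activation above a set limit carried over from the earlier primary STAT1 screen, cut at about 140% in these data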
NFkB act STAT1ct – NF-kB reporter activators, TNF-alpha stimulated, counter-screen for STAT1 activator project, cell-based, HEK293T, luciferase luminescence; activation (% of control), % at 5.7 µM; shares compounds with STAT1 act; 100% = TNF-alpha with vehicle only; 43% of 1,200 active;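 active = activation above the mean of solvent-only control wells plus 3 SD, set per campaign, cut at about 130% in these data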;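 also: TNF-alpha given at a submaximal dose yielding about 80% of full reporter signal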
STAT3 act 2 – STAT3 reporter activation by STAT1 hits, confirmation, counter-screen for STAT1 activator project, U3A cells, luciferase, luminescence | shares compounds with STAT1 act | activation (% of control), % at 5.7 µM | 46% of 1,200 active | IL-6; cells lack STAT1; 100 = IL-6 alone, no compound effect;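 active = activation above the solvent-only control well mean plus 3 SD, set per plate batch, cut at about 110% in these data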;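 also: higher means more STAT3 reporter activation so hits are non-selective activators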
Numbers stand for hits; – = inactive; · = no result shown. Sampled rows, rich in hits. Any-hit rate of the full collection: about 5.1%.

SMILES	STAT1 inh	STAT1 act	APP 5'UTR act	NF-kB neuron act	STAT3 blocker	STAT3 activator	STAT1 activ conf	NFkB act STAT1ct	STAT3 act 2
N#C/C(=C/c1ccco1)c1nc2ccccc2s1	–	165	186	8.1	–	–	226	–	140
N#C/C(=N\Nc1ccc(S(=O)(=O)N2CCCCC2)cc1)C(N)=S	–	–	–	–	–	–	·	·	·
O=C(Nc1ccc(N2CCOCC2)cc1N1CCOCC1)c1cccs1	–	–	–	–	–	–	·	·	·
N#CC1=C2SC=C(c3ccc(Br)cc3)N2CCCC1=O	–	157	176	6.8	–	–	194	147	–
O=C1CCN(C(=S)NCc2ccccc2)CC1	–	–	–	–	–	–	·	·	·
CCC(=O)Nc1nc(C)c(-c2csc(Nc3ccccn3)n2)s1	–	157	–	–	–	–	161	–	–
Cc1cc2nc(-c3ccc(SCC(=O)NC(C)C)nc3)[nH]c2cc1C	–	–	–	–	–	–	·	·	·
Cc1cc(C)c(C#N)c(OCC(=O)c2ccc(Br)cc2)n1	–	–	–	–	–	–	·	·	·
CC(=O)/C=C(\C)Nc1ccc(-c2cnc(-c3ccccc3)o2)cc1	–	180	–	4.8	–	–	186	–	–
CCC(=O)Nc1cccc(-c2nc3ccccc3o2)c1	–	–	–	–	–	–	·	·	·
COC(=O)c1ccc(N=NNc2cccc(Br)c2)cc1	–	152	–	3.3	–	–	224	134	129
Cc1cc(NC(=O)c2ccc3c(c2)OCCO3)ccc1NC(=O)c1cc2ccccc2o1	–	–	–	–	–	–	·	·	·
CC(C)Sc1nc2ccsc2c(=O)[nH]1	–	–	–	–	–	–	·	·	·
COc1ccc(OC)c(-c2nc3cc4ccccc4cc3nc2-c2ccccc2)c1	–	–	–	–	–	–	·	·	·
Cn1c(C(=O)Nc2ccc3c(c2)OCCO3)cc2sccc21	–	186	152	9.1	–	–	272	–	–
CCc1nnc(NC(=O)c2ccc3ccccc3n2)s1	–	153	–	3.8	–	–	176	–	157
Cc1cccc(Nc2nc3c(s2)CCCC3)c1	–	164	–	6.6	–	–	208	146	–
O=C(Nc1ncc(Cc2ccccc2)s1)C1COc2ccccc2O1 (stereo not given)	–	184	164	–	–	–	192	–	114
Cc1cc(C)n(-c2ccc(C(=O)Nc3sccc3C(N)=O)cc2)n1	–	163	171	–	–	–	211	–	–
COCCN(CCOC)C(=O)c1cc2c(=O)n3ccccc3nc2s1	–	–	–	–	–	–	·	·	·
CN(C)/C=N/C(=S)Nc1ccc(Cl)cc1	–	–	–	–	–	–	·	·	·
Cc1cc(C)n(-c2ccc(C(=O)Nc3ccccn3)cc2)n1	–	156	142	4.1	–	–	181	–	–
CCc1c(-c2ccccc2)nc2nc(C)c(C)nn12	–	–	–	–	–	–	·	·	·
S=C(NCc1ccco1)N1CCN(c2ccccc2Cl)CC1	–	–	–	–	–	–	·	·	·
